# GSTO1 inh: inhibitors of recombinant GSTO1, primary screen, counter-screen for RBBP9 inhibitor project, biochemical, fluorescence polarization | AID 1974, 2009 | inhibition, % at 5.96 µM | activity-based probe fluorescence polarization | hit rate 1.1% among 300,000;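 active = inhibition above the campaign mean inhibition plus 3 SD, cut at about 35% in these data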;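 note: 0% = GSTO1-1 with DMSO and 100% = wells lacking GSTO1-1 enzyme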
# PP5 inh: PP5 phosphatase inhibitors, primary screen, biochemical, fluorescence; Serine/threonine-protein phosphatase 5 (Homo sapiens), P53041; inhibition, % at 6.7 µM; hit rate 0.18% among 320,000; AID 1987, 2009; purified PP5c, OMFP substrate fluorescence;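 active = inhibition above the campaign's mean inhibition across all tested compounds plus 3 SD, cut at about 9.5% in these data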;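 note: 0% = DMSO only and 100% = 100 µM cantharidin control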
# PP1 counter: PP1-alpha phosphatase inhibitors, primary screen, counter-screen for PP5 inhibitor project, biochemical, fluorescence, OMFP substrate, single point; Serine/threonine-protein phosphatase PP1-alpha catalytic subunit (Homo sapiens), P62136; purified PP1alpha; inhibition, % at 6.7 µM; hit rate 0.9% among 320,000; AID 2235, 2010;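 active = inhibition above the mean inhibition of all tested compounds plus 3 SD, computed separately for each screening campaign, cut at about 15% in these data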
# Target sequence (P62136 whole entry, looked up): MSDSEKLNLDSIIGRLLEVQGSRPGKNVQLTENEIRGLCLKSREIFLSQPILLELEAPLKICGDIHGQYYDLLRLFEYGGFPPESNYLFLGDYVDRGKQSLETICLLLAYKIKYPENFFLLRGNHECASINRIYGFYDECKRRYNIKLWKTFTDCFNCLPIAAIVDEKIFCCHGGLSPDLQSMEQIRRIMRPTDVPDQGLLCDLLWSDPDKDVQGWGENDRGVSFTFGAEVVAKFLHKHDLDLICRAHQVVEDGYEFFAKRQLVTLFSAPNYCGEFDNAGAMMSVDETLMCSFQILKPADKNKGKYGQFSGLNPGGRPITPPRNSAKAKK
# TDP2 absorb: human TDP2 enzyme inhibitors, primary screen, biochemical, epi absorbance, recombinant enzyme | Tyrosyl-DNA phosphodiesterase 2 (Homo sapiens), O95551 | T5PNP hydrolysis, p-nitrophenol absorbance 415 nm | inhibition, % at 12.8 µM | hit rate 0.34% among 370,000;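 active = inhibition above the mean of all tested compounds plus 3 SD, set per campaign, cut at about 25% in these data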;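 note: 0% = DMSO with enzyme and 100% = buffer with substrate but no TDP2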
# Target sequence (O95551 whole entry, looked up): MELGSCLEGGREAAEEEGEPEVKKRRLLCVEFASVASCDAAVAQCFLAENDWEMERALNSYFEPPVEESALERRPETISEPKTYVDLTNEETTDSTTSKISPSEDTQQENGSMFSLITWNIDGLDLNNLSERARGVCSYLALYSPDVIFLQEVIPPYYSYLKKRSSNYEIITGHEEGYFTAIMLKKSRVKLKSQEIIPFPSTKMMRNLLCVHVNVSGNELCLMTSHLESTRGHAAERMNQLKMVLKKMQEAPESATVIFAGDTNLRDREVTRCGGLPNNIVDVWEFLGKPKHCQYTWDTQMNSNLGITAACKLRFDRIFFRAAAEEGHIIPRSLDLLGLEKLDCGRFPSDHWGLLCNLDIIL
#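 Test system: Human TDP2 enzyme | Reagent: 5 mM T5PNP | Compound dosing: 12.8 µM single point, 1% DMSO | Incubation: Enzyme reaction with compound for 2 h at 37 °C | Technique: p-Nitrophenol epi absorbance | Read-out: % inhibition relative to enzyme-containing and enzyme-free wells | Benchmarks: High control without enzyme, low control DMSO plus TDP2 | Replicates: Singlicate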
# Apaf-1 inh: inhibitors of human Apaf-1 apoptosome, primary screen, biochemical, DEVD-Rh110 fluorescence, uHTS; AID 489030, 2010; inhibition, % at 20 µM; reconstituted apoptosome caspase-3 activity; hit rate 0.71% among 330,000; active = inhibition of at least 40% at 20 µM;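 note: plate controls were DMSO wells for no effect and DEVD-CHO caspase inhibitor wells for full effect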
#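 Material: biochemical Apaf-1 apoptosome reconstitution. Medium: Hepes buffer, pH 7.5. Also added: cytochrome c activation, bis-DEVD rhodamine 110 substrate. Timing: 30 min compound preincubation, 50 min activation, room temperature. Measured by: rhodamine 110 fluorescence at Ex 480/Em 540 nm.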
# PP1 inh confirm: PP1 phosphatase inhibitors, confirmation, biochemical, fluorescence, OMFP substrate, triplicate; shares compounds with PP1 counter; AID 2358, 2010; inhibition, % at 6.7 µM; hit rate 52% among 1,900; purified PP1alpha;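 active = mean PP1 inhibition above a set limit taken from the earlier primary screen, cut at about 15% in these data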
# PP5 counter: PP5 phosphatase inhibition by PP1 hits, confirmation, counter-screen for PP1 inhibitor project, biochemical, fluorescence, triplicate; shares compounds with PP1 counter; purified PP5c, OMFP fluorescence; inhibition, % at 6.7 µM; hit rate 4% among 1,900;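 active = mean PP5 inhibition over triplicate wells above about 9.5% taken from the earlier PP1 screen, limit read from the data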
# Apaf-1 inh conf: Apaf-1 inhibitors, single-dose retest, confirmation, biochemical, fluorescence, DEVD-Rh110, 20 µM; shares compounds with Apaf-1 inh; reconstituted apoptosome, caspase-3 DEVD-Rh110 fluorescence; inhibition, % at 20 µM; hit rate 25% among 1,800;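 active = mean inhibition of at least 40% at 20 µM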;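 note: plate controls were DMSO wells for no effect and DEVD-CHO caspase inhibitor control wells for full effect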
# Rh110 interf inh: Rh110 fluorescence interference by putative Apaf-1 inhibitors, confirmation, artefact control for Apaf-1 inhibitor project, biochemical, 20 µM; shares compounds with Apaf-1 inh; 1,800 tested, under 10 active; quenched caspase reaction; activation (fluorescence interference), % at 20 µM;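 active = signal rise of 40% or more at 20 µM, treated as a fluorescence artifact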
# Fluor interf inh: fluorescence interference of Apaf-1 inhibitor hits, dose response, artefact control for Apaf-1 inhibitor project; fluorescence interference counterscreen, Apaf-1 assay format; shares compounds with Apaf-1 inh; 460 tested, under 10 active; IC50, µM; call rule not given here
# TDP2 inh conf: human TDP2 enzyme inhibitors, retest, confirmation, biochemical, epi absorbance, recombinant enzyme | shares compounds with TDP2 absorb | absorbance read-out | inhibition, % at 12.8 µM | hit rate 22% among 1,100; in the data active = inhibition above about 25%;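 note: 0% = vehicle with enzyme and 100% = no enzyme buffer only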
# * hit, by the source's call; nt = no result shown; ! = not active in a repeat. A selection: hits, their analogues and other compounds. The true share with any hit is near 2.1%.
SMILES,GSTO1 inh,PP5 inh,PP1 counter,TDP2 absorb,Apaf-1 inh,PP1 inh confirm,PP5 counter,Apaf-1 inh conf,Rh110 interf inh,others
Cc1oc2c(c(C)nn2-c2ccccc2)c(=O)c1Cl,nt,nt,nt,3,nt,nt,nt,nt,nt,
NC1=NC[C@H](CC2CCCCC2)N1CCc1cc(C(F)(F)F)cc(C(F)(F)F)c1,-10,3,18*,-10,74*,-2,3,50*,27,Fluor interf inh=>100
C#CCOCCOCCOCCNc1nc(N2CCN(C(=O)CCCCCCCCCCNC(=O)[C@@H](CCSC)n3cc(CCO)nn3)CC2)nc(N2CCN(C(=O)CCCCCCCCCCNC(=O)[C@H](CCC(=O)O)n3cc(CCCCCN)nn3)CC2)n1,-7,3,18*,nt,62*,37*,4,21,1,
Nc1ccc(N2CCOCC2)c2nonc12,86*,3,8,92*,84*,nt,nt,33,-6,TDP2 inh conf=36*
CC(C)C(C(=O)O)N1C(=O)/C(=C/C=C/c2ccco2)SC1=S (centres undefined),25,1,20*,nt,46*,14,-3,48*,6,Fluor interf inh=>100
Cc1ccc(C(=O)N2CCN(c3ccccc3)CC2)cc1C,3,0,32*,-5,-11,0,-2,nt,nt,
CSc1nnc(-c2ccccc2)c(-c2ccccc2)n1,2,0,-2,-15,-2,nt,nt,nt,nt,
CC(C)C[C@@H]1COc2cc(F)ccc2S(=O)(=O)N1,nt,nt,nt,-4,nt,nt,nt,nt,nt,
C#CCOCCOCCOCCNc1nc(N2CCN(C(=O)CCCCCCCCCCNC(=O)Cn3cc(C[C@@H](C)O)nn3)CC2)nc(N2CCN(C(=O)CCCCCCCCCCNC(=O)[C@@H]([C@H](C)CC)n3cc(CCCCCN)nn3)CC2)n1,4,5,55*,nt,54*,44*,4,50*,13,Fluor interf inh=>100
CCN(CC)CCOC(=O)c1ccc(N/C=C(/C#N)c2nc(-c3cccc(OC)c3)cs2)cc1,-3,1,54*,0,55*,9,-2,7,3,
CCCCCCCCCCCCCCCC[n+]1cccc(C(=O)N(CC)CC)c1,2,5,31*,6,74*,-6,4,72*,20,Fluor interf inh=>100
CCNC(=O)C[C@H]1CC[C@H]2[C@@H](COc3ccc(NC(=O)c4ccc5c(c4)OCO5)cc3C(=O)N2C)O1,nt,nt,nt,3,nt,nt,nt,nt,nt,
CCc1ccccc1NC(=O)[C@@H]1CCCN1S(=O)(=O)c1cccc2cccnc12,nt,nt,nt,6,nt,nt,nt,nt,nt,
CCN(CC)CCOc1ccc(/C(=C(/Cl)c2ccccc2)c2ccccc2)cc1,9,4,19*!,-5,65*,-9,1,22,8,
O=S(=O)(N=C1C=CC(=NS(=O)(=O)c2ccccc2)c2ccccc21)c1ccccc1,nt,nt,nt,7,nt,nt,nt,nt,nt,
C#CCOCCOCCOCCNc1nc(N2CCN(C(=O)CCCCCCCCCCNC(=O)[C@@H](CCSC)n3cc(CCO)nn3)CC2)nc(N2CCN(C(=O)CCCCCCCCCCNC(=O)[C@H](CO)n3cc(CCCCCN)nn3)CC2)n1,-4,2,49*,nt,71*,49*,0,40*,2,Fluor interf inh=>100
Cc1c(NC(=O)C2CCCN(S(=O)(=O)c3ccc(F)cc3)C2)c(=O)n(-c2ccccc2)n1C (centres undefined),nt,nt,nt,-3,nt,nt,nt,nt,nt,
Clc1ccc2nc(CNc3nc(N4CCOCC4)nc4c3ncn4-c3ccsc3)[nH]c2c1,nt,nt,nt,7,nt,nt,nt,nt,nt,
COc1ccc(O)c(C(c2c(C)[nH][nH]c2=O)c2c(C)[nH][nH]c2=O)c1,30,2,-4,73*,67*,nt,nt,14,-1,TDP2 inh conf=73*
N#CCC(=O)N/N=C/c1c2ccccc2cc2ccccc12,nt,nt,nt,-1,10,nt,nt,nt,nt,
O=C(O)c1ccc(NS(=O)(=O)c2ccc3c(c2)C(=O)c2ccccc2C3=O)cc1,17,2,-1,11,2,nt,nt,nt,nt,
O=c1[nH]c2ccc(S(=O)(=O)N3CCCC3)cc2o1,nt,nt,nt,-2,nt,nt,nt,nt,nt,
Brc1ccc(C2=Nn3c(nnc3-c3n[nH]c4c3CCC4)SC2)cc1,-9,4,22*,9,39,2,-2,nt,nt,
CC(C)(C)c1ccc(-c2nn(CCC#N)cc2/C=N/O)cc1,4,4,32*,-10,50*,1,2,39,7,
Cc1ccc(S(=O)(=O)N2CCN(c3nc(CN4CCCC4)nc4sc(C)c(C)c34)CC2)cc1,nt,-2,19*,-15,48*,4,0,29,15,
O=C(N/N=C/c1ccc(O)cc1O)C(=O)N/N=C/c1ccc(O)cc1O,13,-3,53*,26*,-18,30*,-7,nt,nt,TDP2 inh conf=7
Cc1cccc(NC(=S)Nc2cccc3ccccc23)c1,1,1,-1,25*,93*,nt,nt,21,3,TDP2 inh conf=-2
O=S(=O)(O)c1cc(O)ccc1O,2,0,2,2,15,nt,nt,nt,nt,
Cc1cc(C(F)(F)F)nn1CC(=O)NCc1ccco1,-10,4,18*,31*,-15,-3,-6,nt,nt,TDP2 inh conf=4

# Screening results from PubChem BioAssay.
